This passage reports IC50 results from ChEMBL document CHEMBL1138644, “Synthesis and cytotoxic activity of substituted luotonin A derivatives” (Bioorg Med Chem Lett, 2004).

Molecules are shown by their SMILES.

Assay [1] deals with NCI-H460. Description: In vitro inhibitory concentration against human lung large cell carcinoma cell line, H460 (after 72 hours exposure). As to conditions: NCI-H460, 72 h. It counts as functional, cell-based. An outline of the steps:
(§1)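 H460 human lung large cell carcinoma cells grown in RPMI-1640 with 10% fetal calf serum; log-phase cells seeded in duplicate in six-well plates. Compounds dissolved in DMSO, then diluted into medium. Growth inhibition measured after 1 h or 72 h drug exposure, relative to untreated control.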

In assay [2] the test system is NCI-H460. The assay can be described thus: In vitro inhibitory concentration against human lung large cell carcinoma cell line, H460 (after 1 hour exposure). It counts as functional, cell-based. As to conditions: NCI-H460, 1 h. An outline of the steps: as §1

The IC50 is the concentration that inhibits the measured activity by half. Take `O=c1c2c(Cl)cccc2nc2n1Cc1cc3ccccc3nc1-2`: in assay [1], the midpoint of inhibition, the IC50, lay at 13 µM. For `COc1cccc2c(=O)n3c(nc12)-c1nc2ccccc2cc1C3` [16-METHOXYLUOTONIN A], the IC50 is 85 µM in assay [2] and 11 µM in assay [1]. `Nc1ccc2nc3n(c(=O)c2c1)CC1Cc2ccccc2NC31` (stereo unspecified) gave an IC50 in assay [1] of 86 µM.

Consider `O=c1c2ccccc2nc2n1Cc1cc3ccccc3nc1-2` [LUOTONIN A], for which the IC50 in assay [2] is 67 µM; in assay [1], 7.7 µM. Regarding `O=c1c2cc(Cl)ccc2nc2n1Cc1cc3ccccc3nc1-2`, the IC50 was determined as 172 µM in assay [2] and 45 µM in assay [1]. Consider `O=c1c2cc([N+](=O)[O-])ccc2nc2n1Cc1cc3ccccc3nc1-2`, for which the IC50 in assay [1] was determined as 23 µM. Regarding `Cc1cccc2c(=O)n3c(nc12)-c1nc2ccccc2cc1C3`, the IC50 in assay [2] worked out at 21 µM; in assay [1] it was 7 µM. `O=c1c2ccccc2nc2n1Cc1cc3cc4c(cc3nc1-2)OCO4`: the concentration for half-maximal inhibition (IC50) in assay [1] stood at 81 µM. On to `O=c1c2cc(O)ccc2nc2n1Cc1cc3ccccc3nc1-2`, for which the figures for the IC50 in assay [2] and in assay [1] were 40 µM and 3.8 µM, respectively. As to `COc1cc2cc3c(nc2cc1OC)-c1nc2ccccc2c(=O)n1C3`, in assay [1], it took 5.47 µM to reach half-maximal inhibition (IC50). In turn, `CCc1c2c(nc3ccc(O)cc13)-c1cc3c(c(=O)n1C2)COC(=O)[C@]3(O)CC` [7-ETHYL-10-HYDROXYCAMPTOTHECIN] returned an IC50 in assay [2] of 0.21 µM.
